Measurements reported in ChEMBL document CHEMBL1138421, “Synthesis and antiproliferative activity of (2R,3R)-disubstituted tetrahydropyrans. Part 2: Effect of side chain homologation” (2007).

Columns and labels:
Format in all cases: functional
WiDr = assay: Antiproliferative activity against human WiDr cells after 48 hrs by sulforhodamine B assay
Outline: (§1)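 Dose-response curves built per compound up to 100 μM maximum; percentage of growth (PG) computed, with GI₅₀, TGI and LC₅₀ taken as concentrations giving PG +50, 0 and −50. TGI and LC₅₀ reported only when below 100 μM. Values in μM, means of two to four experiments with standard deviation.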

A2780 = assay: Antiproliferative activity against human A2780 cells after 48 hrs by sulforhodamine B assay; conditions: A2780, 48 h; outline: as §1
SW1573 = assay: Antiproliferative activity against human SW1573 cells after 48 hrs by sulforhodamine B assay; conditions: SW1573, 48 h; for CC50: read-out: LC50 (the source's name); outline: as §1

C=C[C@H]1CCC[C@@H]([C@H]2COC(C)(C)O2)O1
GI50 (WiDr): > 100 µM

CC(C)(C)[Si](C)(C)O[C@@H]1CCCO[C@@H]1COCC(=O)OCc1ccccc1
GI50 (A2780): 28 µM
LC50 (concentration giving 50% net cell kill) (A2780): 94 µM
TGI (A2780): 81 µM
GI50 (SW1573): 29 µM
TGI (SW1573): 85 µM
GI50 (WiDr): 37 µM
TGI (WiDr): 88 µM

COC(=O)/C=C/OC[C@H]1OCCC[C@H]1O[Si](C)(C)C(C)(C)C (relative stereo)
GI50 (A2780): 30 µM
TGI (A2780): 82 µM
GI50 (SW1573): 50 µM
GI50 (WiDr): 36 µM

CC(C)(C)[Si](C)(C)O[C@@H]1CCCO[C@@H]1CO/C=C/C(=O)OCc1ccccc1
GI50 (A2780): 26 µM
GI50 (SW1573): 26 µM
GI50 (WiDr): 37 µM

CC(C)(C)[Si](C)(C)O[C@@H]1CCCO[C@@H]1COCCCO
GI50 (A2780): > 100 µM
GI50 (SW1573): > 100 µM
GI50 (WiDr): > 100 µM

CC(C)(C)[Si](C)(C)O[C@@H]1CCCO[C@@H]1CO/C=C/CO
GI50 (A2780): > 100 µM
GI50 (SW1573): > 100 µM
GI50 (WiDr): > 100 µM

O=C(COC[C@H]1OCCC[C@@H]1O)OCc1ccccc1 (relative stereo)
GI50 (A2780): > 100 µM
GI50 (SW1573): > 100 µM
GI50 (WiDr): > 100 µM

CC(C)(C)[Si](C)(C)O[C@@H]1CCCO[C@@H]1COCC(=O)O (relative stereo)
GI50 (A2780): > 100 µM
GI50 (SW1573): > 100 µM
GI50 (WiDr): > 100 µM

c1ccc([C@H]2OC[C@H]3OCCC[C@H]3O2)cc1
GI50 (A2780): > 100 µM
GI50 (SW1573): > 100 µM
GI50 (WiDr): > 100 µM

CC(C)(C)[Si](C)(C)O[C@H]1CCCO[C@@H]1COCC(=O)OCc1ccccc1 (relative stereo)
GI50 (A2780): 17 µM
LC50 (concentration giving 50% net cell kill) (A2780): 74 µM
TGI (A2780): 36 µM
GI50 (SW1573): 17 µM
TGI (SW1573): 37 µM
CC50 (SW1573): 79 µM
GI50 (WiDr): 28 µM
TGI (WiDr): 91 µM

c1cc([C@H]2OC[C@H]3OCCC[C@H]3O2)nc([C@H]2OC[C@H]3OCCC[C@H]3O2)c1
GI50 (A2780): > 100 µM
GI50 (SW1573): > 100 µM
GI50 (WiDr): > 100 µM

O=C(COC[C@H]1OCCC[C@H]1O)OCc1ccccc1
GI50 (A2780): > 100 µM
GI50 (SW1573): > 100 µM
GI50 (WiDr): > 100 µM

COC(=O)CCOC[C@H]1OCCC[C@H]1O[Si](C)(C)C(C)(C)C
GI50 (A2780): > 100 µM
GI50 (SW1573): > 100 µM
GI50 (WiDr): > 100 µM

c1cc([C@H]2OC[C@H]3OCCC[C@H]3O2)ccc1[C@H]1OC[C@H]2OCCC[C@H]2O1
GI50 (A2780): > 100 µM
GI50 (SW1573): > 100 µM
GI50 (WiDr): > 100 µM

CC(C)(C)[Si](C)(C)O[C@H]1CCCO[C@@H]1CO (relative stereo)
GI50 (A2780): > 100 µM
GI50 (SW1573): > 100 µM
GI50 (WiDr): > 100 µM

O=C1COC[C@H]2OCCC[C@H]2O1
GI50 (A2780): > 100 µM
GI50 (SW1573): > 100 µM
GI50 (WiDr): > 100 µM

CC(C)(C)[Si](C)(C)O[C@@H]1CCCO[C@@H]1CO (relative stereo)
GI50 (A2780): > 100 µM
GI50 (SW1573): > 100 µM
GI50 (WiDr): > 100 µM

O=C1COC[C@H]2OCCC[C@@H]2O1 (relative stereo)
GI50 (A2780): > 100 µM
GI50 (SW1573): > 100 µM
GI50 (WiDr): > 100 µM

C=CCOC[C@H]1OCCC[C@H]1O[Si](C)(C)C(C)(C)C (relative stereo)
GI50 (A2780): 15 µM
LC50 (concentration giving 50% net cell kill) (A2780): 68 µM
TGI (A2780): 32 µM
GI50 (SW1573): 18 µM
TGI (SW1573): 39 µM
CC50 (SW1573): 85 µM
GI50 (WiDr): 88 µM
